# From ChEMBL document CHEMBL3593173, “Discovery of novel N-(5-(tert-butyl)isoxazol-3-yl)-N'-phenylurea analogs as potent FLT3 inhibitors and evaluation of their activity against acute myeloid leukemia in vitro and in vivo” (Bioorg Med Chem, 2015)
# Activity calls are given as the source filed them. No cut-off for these calls is given here.
# Experiments:
# [1] = Solubility in MeOH solution; assay type: physicochemical
# [2] = Solubility in water; assay type: physicochemical
# [3] = Solubility in PBS solution; assay type: physicochemical
# [4] = Solubility in SPSS; assay type: physicochemical
# [5] = AUC (0 to 24 hrs) in Sprague-Dawley rat at 30 mg/kg, po after 15 mins to 24 hrs by HPLC method; assay type: ADME, organism-based; parameters: dose 30 mg/kg, time < 24 hr, route oral; settings: in vivo
# Procedure, shortened: (§1)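 Sprague–Dawley rats (n = 3) fasted overnight, then given a single 30 mg/kg oral gavage dose in 25% PEG400, 5% DMSO and 70% distilled water. Heparinized blood was drawn at 15 min, 30 min, 1, 2, 4, 6, 12 and 24 h, and plasma was separated by centrifugation. Plasma levels were measured by liquid–liquid extraction and HPLC.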
# [6] = Cmax in Sprague-Dawley rat at 30 mg/kg, po after 15 mins to 24 hrs by HPLC method; assay type: ADME, organism-based; parameters: dose 30 mg/kg, route oral; settings: in vivo; procedure, shortened: as §1
# [7] = Apparent half life in Sprague-Dawley rat at 30 mg/kg, po after 15 mins to 24 hrs by HPLC method; assay type: ADME, organism-based; settings: in vivo, read-out: t1/2(app) (converted); procedure, shortened: as §1
# Rattus norvegicus = assay: Volume of distribution at steady state in Sprague-Dawley rat at 30 mg/kg, po after 15 mins to 24 hrs by HPLC method; assay type: ADME, organism-based; settings: in vivo; procedure, shortened: as §1
# MV4-11 [8] = assay: Growth inhibition of FLT3-ITD bearing human MV4-11 cells incubated for 72 hrs by MTT assay; assay type: functional, cell-based; settings: MV4-11, 72 h
# Procedure, shortened: (§2)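 Leukemia cells were grown with 10% FBS at 37 °C in 5% CO₂; MV4-11 was kept in IMDM. Cells were seeded at 1–4 × 10⁴ per well, and an equal volume of medium containing increasing inhibitor concentrations was added. MTT was added for 2–4 h, formazan was dissolved in DMSO, and OD was read at 570 nm to derive IC50.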
# K562 = assay: Growth inhibition of human K562 cells incubated for 72 hrs by MTT assay; assay type: functional, cell-based; settings: K562, 72 h; procedure, shortened: as §2
# U-937 = assay: Growth inhibition of human U937 cells incubated for 72 hrs by MTT assay; assay type: functional, cell-based; settings: U-937, 72 h; procedure, shortened: as §2
# THP-1 = assay: Growth inhibition of human THP1 cells incubated for 72 hrs by MTT assay; assay type: functional, cell-based; settings: THP-1, 72 h; procedure, shortened: as §2
# Jurkat = assay: Growth inhibition of human Jurkat cells incubated for 72 hrs by MTT assay; assay type: functional, cell-based; procedure, shortened: as §2
# A549 = assay: Growth inhibition of human A549 cells incubated for 72 hrs by MTT assay; assay type: functional, cell-based; settings: A549, 72 h
# Procedure, shortened: (§3)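 Non-leukemia lines were grown in RPMI 1640 or DMEM with 10% FBS at 37 °C in 5% CO₂. Cells were seeded at 2–5 × 10³ per well and incubated 24 h, then treated with diluted inhibitors for 72 h. MTT was added for 2–4 h, formazan was dissolved in DMSO, and OD was read at 570 nm to derive IC50.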
# MCF7 = assay: Growth inhibition of human MCF7 cells incubated for 72 hrs by MTT assay; assay type: functional, cell-based; settings: MCF7, 72 h; procedure, shortened: as §3
# [9] = Growth inhibition of human PANC1 cells incubated for 72 hrs by MTT assay; assay type: functional, cell-based; settings: PANC-1, 72 h; procedure, shortened: as §3
# U-251 = assay: Growth inhibition of human U251 cells incubated for 72 hrs by MTT assay; assay type: functional, cell-based; settings: U-251, 72 h; procedure, shortened: as §3
# HepG2 = assay: Growth inhibition of human HepG2 cells incubated for 72 hrs by MTT assay; assay type: functional, cell-based; settings: HepG2, 72 h; procedure, shortened: as §3
# HCT-116 = assay: Growth inhibition of human HCT116 cells incubated for 72 hrs by MTT assay; assay type: functional, cell-based; settings: HCT-116, 72 h; procedure, shortened: as §3
# MV4-11 [10] = assay: Induction of apoptosis in human MV4-11 cells assessed as late apoptotic cells level at 1 nM incubated for 48 hrs by Annexin V-FITC labeling based flow cytometry (reference value: 6.61%); assay type: functional
# MV4-11 [11] = assay: Induction of apoptosis in human MV4-11 cells assessed as viable cells at 10 nM incubated for 48 hrs by Annexin V-FITC labeling based flow cytometry (reference value: 86.1%); assay type: functional; settings: MV4-11, 48 h, read-out: Activity
# MV4-11 [12] = assay: Induction of apoptosis in human MV4-11 cells assessed as early apoptotic cells level at 10 nM incubated for 48 hrs by Annexin V-FITC labeling based flow cytometry (reference value: 3.54%); assay type: functional
# MV4-11 [13] = assay: Induction of apoptosis in human MV4-11 cells assessed as late apoptotic cells level at 10 nM incubated for 48 hrs by Annexin V-FITC labeling based flow cytometry (reference value: 6.61%); assay type: functional
# MV4-11 [14] = assay: Induction of apoptosis in human MV4-11 cells assessed as viable cells at 100 nM incubated for 48 hrs by Annexin V-FITC labeling based flow cytometry (reference value: 86.1%); assay type: functional; settings: MV4-11, 48 h, read-out: Activity
# MV4-11 [15] = assay: Induction of apoptosis in human MV4-11 cells assessed as necrotic cells level at 100 nM incubated for 48 hrs by Annexin V-FITC labeling based flow cytometry (reference value: 3.76%); assay type: functional
# MV4-11 [16] = assay: Antitumor activity against FLT3-ITD bearing human MV4-11 cells xenografted in orally dosed NOD-SCID mouse assessed as tumor growth inhibition; assay type: functional, organism-based
# Procedure, shortened: (§4)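 MV4-11 cells in exponential growth were washed three times in serum-free medium, resuspended at 1 × 10⁸ cells/mL and injected subcutaneously into NOD-SCID mice aged 5–6 weeks. At 100–200 mm³, tumors were randomized into 4 groups of 6. Dosing was 10, 30 or 60 mg/kg/d, or vehicle (25% PEG400 plus 5% DMSO in water), by oral gavage once daily. Tumor volume was measured every 3 days, and body weight and toxicity signs were monitored.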
# MV4-11 [17] = assay: Antitumor activity against FLT3-ITD bearing human MV4-11 cells xenografted in NOD-SCID mouse assessed as tumor growth inhibition at 10 mg/kg/day, po; assay type: functional; settings: MV4-11, po, read-out: TGI; procedure, shortened: as §4
# MV4-11 [18] = assay: Antitumor activity against FLT3-ITD bearing human MV4-11 cells xenografted in NOD-SCID mouse assessed as tumor growth inhibition at 30 mg/kg/day, po; assay type: functional; settings: MV4-11, po, read-out: TGI; procedure, shortened: as §4
# Mus musculus [19] = assay: Toxicity in FLT3-ITD bearing human MV4-11 cells xenografted NOD-SCID mouse assessed as induction of body weight loss at 10 to 60 mg/kg/day, po; assay type: organism-based; settings: in vivo; procedure, shortened: as §4
# Mus musculus [20] = assay: Toxicity in FLT3-ITD bearing human MV4-11 cells xenografted NOD-SCID mouse assessed as induction of toxicity signs at 10 to 60 mg/kg/day, po; assay type: organism-based; settings: in vivo; procedure, shortened: as §4
# MV4-11 [21] = assay: Inhibition of cell proliferation of FLT3-ITD bearing human MV4-11 cells xenografted in NOD-SCID mouse assessed as reduction in Ki67-positive cells in tumor tissues at 60 mg/kg/day, po qd for 7 days by immunohistochemistry; assay type: functional, organism-based
# Procedure, shortened: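 NOD-SCID mice bearing subcutaneous MV4-11 xenografts were dosed at 60 mg/kg/d by oral gavage, once daily. Tumors were harvested 7 days later. Proliferation was scored by Ki67 immunostaining and apoptosis by TUNEL staining.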
# MV4-11 [22] = assay: Induction of apoptosis in FLT3-ITD bearing human MV4-11 cells xenografted in NOD-SCID mouse at 60 mg/kg/day, po qd for 7 days by TUNEL assay
smiles,measurement,setting,value
COc1ccn2cc(-c3ccc(NC(=O)Nc4cc(C(C)(C)C)on4)cc3)nc2c1,solubility,[1],7460 µg/mL
same,solubility,[2],304 µg/mL
same,solubility,[3],36.6 µg/mL
same,solubility,[4],1.47 µg/mL
same,AUC(0-t) at 24 h,[5],14300 ng·h/mL
same,Cmax,[6],3290 ng/mL
same,half-life,[7],4.86 h
same,Vdss,Rattus norvegicus,14.12 L/kg
same,IC50,MV4-11 [8],0.003 µM
same,IC50,K562,> 20 µM
same,IC50,U-937,> 20 µM
same,IC50,THP-1,3.37 µM
same,IC50,Jurkat,> 20 µM
same,IC50,A549,5.61 µM
same,IC50,MCF7,> 20 µM
same,IC50,[9],> 20 µM
same,IC50,U-251,> 20 µM
same,IC50,HepG2,> 20 µM
same,IC50,HCT-116,> 20 µM
same,Activity,MV4-11 [10],12.1%
same,viability at 0.01 µM,MV4-11 [11],63.2%
same,Activity,MV4-11 [12],7.42%
same,Activity,MV4-11 [13],18.6%
same,viability at 0.1 µM,MV4-11 [14],54.8%
same,Activity,MV4-11 [15],15.3%
same,TGI,MV4-11 [16],Dose-dependent effect
same,inhibition in vivo at 10 mg/kg/day,MV4-11 [17],51%
same,inhibition in vivo at 30 mg/kg/day,MV4-11 [18],87%
same,Activity,Mus musculus [19],Non-toxic
same,Activity,Mus musculus [20],Non-toxic
same,inhibition,MV4-11 [21],Active
same,Activity,MV4-11 [22],Active
